Source: ChEMBL document CHEMBL2146467, “Generation and exploration of new classes of antitubercular agents: The optimization of oxazolines, oxazoles, thiazolines, thiazoles to imidazo[1,2-a]pyridines and isomeric 5,6-fused scaffolds” (Bioorg Med Chem, 2012)
Values after ≈ are worked out from the molar mass of the structure shown.

Legend:
[1] = Metabolic stability in Sprague-Dawley rat liver microsomes assessed as compound remaining at 20 uM after 15 mins by LC/MS analysis; type: ADME, Microsome; conditions: read-out: Stability
[2] = system: Mycobacterium tuberculosis; assay: Antimycobacterial activity against Mycobacterium tuberculosis H37Rv ATCC 27294 culture in 7H12 media after 7 days by microplate alamar blue assay; type: functional; conditions: H37Rv ATCC 27294, 168 h
Summary of the method: (§1)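 Replicating Mtb H37Rv. The MIC is the concentration that inhibits growth of 90% of organisms. Media by line: GAS is glycerol-alanine-salts. GAST is iron-deficient glycerol-alanine-salts with Tween 80. 7H12 is 7H9 broth base with BSA, casein hydrolysate, catalase and palmitic acid. Values are reported in μM.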

[3] = system: Mycobacterium tuberculosis; assay: Antimycobacterial activity against Mycobacterium tuberculosis H37Rv ATCC 27294 culture in GAS media after 7 days by microplate alamar blue assay; type: functional; conditions: H37Rv ATCC 27294, 168 h; summary of the method: as §1
Vero = assay: Cytotoxicity against african green monkey Vero cells after 72 hrs by CellTiter assay; type: cell-based; conditions: Chlorocebus sabaeus
[4] = system: Mycobacterium tuberculosis; assay: Antimycobacterial activity against Mycobacterium tuberculosis H37Rv ATCC 27294 culture in GAST media after 7 days by microplate alamar blue assay; type: functional; conditions: H37Rv ATCC 27294, 168 h; summary of the method: as §1
[5] = Chemical stability in simulated gastric fluid assessed as compound remaining at 50 uM after 15 mins by LC/MS analysis; type: physicochemical; conditions: read-out: Stability
[6] = system: Mycobacterium tuberculosis; assay: microbe, parasite or virus in culture; type: functional; conditions: H37Rv
[7] = system: Mycobacterium tuberculosis; assay: Antimycobacterial activity against isoniazid-,rifampin-,ethambutol-,kanamycin-,paraaminosalicylic acid-resistant Mycobacterium tuberculosis after 14 days; type: functional; conditions: 336 h
[8] = system: Mycobacterium tuberculosis; assay: Antimycobacterial activity against drug-sensitive Mycobacterium tuberculosis isolate 2 after 14 days; type: functional; conditions: isolate 2, 336 h
Escherichia coli = assay: Antibacterial activity against Escherichia coli; type: functional
Mycobacterium kansasii = assay: Antimycobacterial activity against Mycobacterium kansasii; type: functional
Mycobacterium avium = assay: Antimycobacterial activity against Mycobacterium avium; type: functional
Staphylococcus aureus = assay: Antibacterial activity against Staphylococcus aureus; type: functional
[9] = system: Mycobacterium tuberculosis; assay: Antimycobacterial activity against isoniazid-,rifampin-,ethambutol-,pyrazinamide-,streptomycin-,kanamycin-,paraaminosalicylic acid-resistant Mycobacterium tuberculosis after 14 days; type: functional; conditions: 336 h
[10] = system: Mycobacterium tuberculosis; assay: Antimycobacterial activity against drug-sensitive Mycobacterium tuberculosis isolate 1 after 14 days; type: functional; conditions: isolate 1, 336 h

Compound	MIC90 [2] [µM]	MIC90 [3] [µM]	IC50 (Vero) [µM]	MIC90 [4] [µM]	MIC90 [6] [µM]	further results
O=C(OCc1ccccc1)[C@@H]1COC(c2ccccc2)=N1	16.6 (≈ 4.67 µg/mL)	4.9 (≈ 1.38 µg/mL)	> 128	4.4 (≈ 1.24 µg/mL)	63 (≈ 17.7 µg/mL)	remaining at 0.25 h, 20 µM [1]: 2.8%; remaining at 0.25 h, 50 µM [5]: 1.7%
O=C(OCc1ccccc1)c1coc(-c2ccccc2)n1	3.9 (≈ 1.09 µg/mL)	5.7 (≈ 1.59 µg/mL)	–	0.49 (≈ 0.137 µg/mL)	37 (≈ 10.3 µg/mL)	remaining at 0.25 h, 20 µM [1]: 2.7%; MIC90 [7]: 1.1 µM (≈ 0.307 µg/mL); remaining at 0.25 h, 50 µM [5]: 1.8%; MIC90 [8]: 2.2 µM (≈ 0.614 µg/mL)
CCOC(=O)c1nc(-c2ccccc2)sc1C(C)=O	–	63 (≈ 17.3 µg/mL)	–	124 (≈ 34.1 µg/mL)	–	–
Cc1ccn2c(C(=O)NCc3ccccc3)c(C)nc2c1	2.3 (≈ 0.642 µg/mL)	0.7 (≈ 0.196 µg/mL)	> 128	2 (≈ 0.559 µg/mL)	54 (≈ 15.1 µg/mL)	remaining at 0.25 h, 20 µM [1]: 90%; MIC (Escherichia coli): > 50 µM; MIC (Mycobacterium kansasii): 1.3 µM (≈ 0.363 µg/mL); remaining at 0.25 h, 50 µM [5]: 100%; MIC (Mycobacterium avium): 1.3 µM (≈ 0.363 µg/mL); MIC (Staphylococcus aureus): > 50 µM
O=C(NCc1ccccc1)c1coc(-c2ccccc2)n1	> 40	> 65	–	59 (≈ 16.4 µg/mL)	–	–
O=C(OCc1ccccc1)[C@@H]1CSC(c2ccccc2)=N1	11.6 (≈ 3.45 µg/mL)	12.9 (≈ 3.84 µg/mL)	> 128	3.5 (≈ 1.04 µg/mL)	–	–
O=C(OCc1ccccc1)c1csc(-c2ccccc2)n1	7.2 (≈ 2.13 µg/mL)	6 (≈ 1.77 µg/mL)	> 128	6.2 (≈ 1.83 µg/mL)	–	MIC90 [7]: 4.2 µM (≈ 1.24 µg/mL); MIC90 [8]: 8.5 µM (≈ 2.51 µg/mL)
O=C(OCc1ccccc1)c1cc(-c2ccccc2)[nH]n1	> 38	3.5 (≈ 0.974 µg/mL)	> 128	> 64	–	–
O=C(OCc1ccccc1)c1cc(-c2ccccc2)on1	0.8 (≈ 0.223 µg/mL)	2.2 (≈ 0.614 µg/mL)	> 50	–	28 (≈ 7.82 µg/mL)	–
COc1ccc(-c2ccc(C(=O)OCc3ccccc3)cn2)cc1	9.5 (≈ 3.03 µg/mL)	1.9 (≈ 0.607 µg/mL)	–	–	–	–
Cc1ccn2c(C(=O)OCc3ccccc3)c(-c3ccccc3)nc2c1	< 0.195	< 0.195	> 50	–	21.7 (≈ 7.43 µg/mL)	–
Cc1ccn2c(C(=O)NCc3ccccc3)c(-c3ccccc3)nc2c1	2.9 (≈ 0.99 µg/mL)	0.6 (≈ 0.205 µg/mL)	> 50	–	> 50	–
Cc1ccn2c(C(=O)OCc3ccccc3)c(C)nc2c1	< 0.195	< 0.195	> 50	–	34.8 (≈ 9.76 µg/mL)	MIC90 [9]: < 0.04 µM; MIC90 [10]: < 0.04 µM; MIC90 [7]: < 0.04 µM; MIC90 [8]: < 0.04 µM
Cc1nc2ncccn2c1C(=O)OCc1ccccc1	4.7 (≈ 1.26 µg/mL)	2.3 (≈ 0.615 µg/mL)	> 50	–	–	–
Cc1cc2nc(C)c(C(=O)OCc3ccccc3)n2c(C)n1	5.3 (≈ 1.57 µg/mL)	1.1 (≈ 0.325 µg/mL)	> 50	–	–	–
O=C(Nc1ccccc1)c1coc(-c2ccccc2)n1	–	11 (≈ 2.91 µg/mL)	> 128	28 (≈ 7.4 µg/mL)	50 (≈ 13.2 µg/mL)	–
O=C(NC1CCCCC1)c1csc(-c2ccccc2)n1	–	15 (≈ 4.3 µg/mL)	–	15 (≈ 4.3 µg/mL)	–	remaining at 0.25 h, 20 µM [1]: 3.3%; remaining at 0.25 h, 50 µM [5]: 3.3%
CCCCCCNC(=O)c1csc(-c2ccccc2)n1	–	14 (≈ 4.04 µg/mL)	–	60 (≈ 17.3 µg/mL)	–	remaining at 0.25 h, 20 µM [1]: 18.9%; remaining at 0.25 h, 50 µM [5]: 0.1%
CC(C)(C)OC(=O)c1coc(-c2ccccc2)n1	–	> 64	–	> 64	–	remaining at 0.25 h, 20 µM [1]: 42%
CCOC(=O)c1csc(-c2cccc(C(F)(F)F)c2)n1	–	59 (≈ 17.8 µg/mL)	–	61 (≈ 18.4 µg/mL)	–	–
CCOC(=O)c1csc(-c2cccc(Cl)c2Cl)n1	–	41 (≈ 12.4 µg/mL)	–	39 (≈ 11.8 µg/mL)	–	–
CCOC(=O)c1n[nH]c(-c2cccc(C)c2)c1N	–	> 128	–	> 128	–	–
CCOC(=O)c1nn(Cc2ccccc2)cc1N	–	126 (≈ 30.9 µg/mL)	–	> 128	–	–
CCOC(=O)c1cc(-c2ccc([N+](=O)[O-])cc2)[nH]n1	–	> 128	–	> 128	–	–
NNC(=O)c1ccncc1 [ISONIAZID]	0.37 (≈ 0.0507 µg/mL)	0.22 (≈ 0.0302 µg/mL)	> 128	–	> 512	–
O=[N+]([O-])c1cn2c(n1)OC[C@@H](OCc1ccc(OC(F)(F)F)cc1)C2 [PRETOMANID]	–	–	–	–	–	MIC90 [9]: 0.45 µM (≈ 0.162 µg/mL); MIC90 [10]: 0.45 µM (≈ 0.162 µg/mL); MIC90 [7]: 0.45 µM (≈ 0.162 µg/mL); MIC90 [8]: > 13.9 µM
CO[C@H]1/C=C/O[C@@]2(C)Oc3c(C)c(O)c4c(O)c(c(/C=N/N5CCN(C)CC5)c(O)c4c3C2=O)NC(=O)/C(C)=C\C=C\[C@H](C)[C@H](O)[C@@H](C)[C@@H](O)[C@@H](C)[C@H](OC(C)=O)[C@@H]1C [RIFAMPIN]	0.04 (≈ 0.0329 µg/mL)	0.09 (≈ 0.0741 µg/mL)	–	0.2 (≈ 0.165 µg/mL)	–	–
